The record followed here is article PMC9046076 (International Journal for Parasitology: Drugs and Drug …, 2022).

The subject of one data set is C. parvum AUCP-1 isolate. Nature of the data set: In vitro C. parvum growth inhibition in HCT-8 cells, immunofluorescence assay. The note with it: for IC50: Cryptosporidium parvum; for SI C. parvum (selectivity index): SI = IC50 HCT-8 (or HFF)/IC50 parasite (at 0 h p.i.). It counts as cell-based, Cryptosporidium parvum. The method in brief: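 Confluent HCT-8 monolayers in supplemented RPMI-1640 infected with 10⁵ freshly excysted sporozoites per well. […] After 72 h, cells were fixed in methanol-acetic acid (9:1), permeabilised, blocked with 5% goat serum and stained overnight at 4 °C with fluorescein anti-C. parvum antibody. Imaged at 20×, triplicates, three assays, nonlinear regression IC50; SI = host-cell IC50/parasite IC50 (0 h p.i.).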

Data set [1] is described as follows: WST-1 cytotoxicity assay in uninfected HCT-8 cells. The class given is cell-based. The note with it: human. The method in brief: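 HCT-8 cells (5 × 10⁴/well) were grown overnight at 37 °C, 5% CO₂ in phenol-red-free RPMI-1640 with added glucose, bicarbonate, pyruvate and 10% heat-inactivated FBS. They were treated with test compound (20 μM screen or dose range) or DMSO for 48 h. WST-1 was then added for 1 h at 37 °C in the dark, and absorbance read at 440 nm (reference 690 nm). % toxicity = (OD_DMSO − OD_compound)/OD_DMSO × 100. IC50 by nonlinear regression of triplicate means.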
On the technique in general: Tetrazolium dyes change colour on reduction, which living cells bring about.

The subject of data set [2] is T. gondii type I RH strain. As to the kind of experiment: In vitro T. gondii type I RH. It counts as cell-based, Toxoplasma gondii. The note with it: for reduction of T. gondii parasite growth: 11 μM, added immediately after infection, 48 h, HFF cells; for IC50: Toxoplasma gondii, HFF; for SI T. gondii (selectivity index): SI = IC50 HCT-8 (or HFF)/IC50 parasite (at 0 h p.i.). The method in brief:
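Single-concentration screen: confluent HFF monolayers in IMDM were infected with about 5 × 10³ RH-YFP tachyzoites per well, and test compound (11 μM final, in DMSO) was added immediately. Controls were atovaquone at 0.5 μM, DMSO vehicle and uninfected background wells. After 48 h at 37 °C with 5% CO₂, YFP was quantified from 9 thresholded 20× images per well. Percent inhibition was taken against DMSO; triplicates, repeated at least thrice.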

Data set [3] is described as follows: WST-1 cytotoxicity assay in uninfected HFF cells. It counts as cell-based. The note with it: human.
The test system of data set [4] is T. gondii type II ME49 strain. Nature of the data set: In vitro T. gondii type II ME49. It counts as cell-based. The note with it: Toxoplasma gondii, HFF, 48 h, read-out: IC50 against T. gondii Type II (ME49) in HFF cells.
In data set [5] the test system is T. gondii Type II (ME49) cysts in rats' brains. The class given is in vivo, Toxoplasma gondii. The note with it: JS-2-41 3 mg/kg; for reduction in the number of Toxoplasma cysts in the brain: infected rats, 14 days of treatment, JS-2-44 4 mg/kg i.p.; for decrease in brain cysts compared to untreated rats: male Brown Norway rats, i.p. daily for 14 days, JS-2-44 4 mg/kg. The procedure, abridged: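 Male Brown Norway rats, 4 weeks old, were acclimatised 7 days, then inoculated i.m. with 5 × 10⁴ ME49 tachyzoites in 0.1 ml PBS. Once brain cysts were confirmed in two untreated rats, groups (n = 3) received daily i.p. test compound or atovaquone (5 mg/kg) in 0.2 ml 5% DMSO/PBS for 2 weeks; untreated rats got vehicle. Brains were homogenised in 5 ml PBS, cysts counted in 50 μl on 3 slides (10×) and scaled to total volume. One-way ANOVA with Dunnett.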

[6] abbreviates: HCT-8, read-out: Parasite IC50 C. parvum 0h p.i.
[7] abbreviates: HCT-8, read-out: Parasite IC50 C. parvum 2h p.i.
The mark [8] stands for this setting: read-out: Parasite IC50 T. gondii 0h p.i.
[9] abbreviates: read-out: Parasite IC50 T. gondii 2h p.i.

Where two headings read alike, the source gives them in different places.

For orientation: IC50 means the midpoint of a concentration-inhibition curve. For the molecule `CC(C)(NC(=O)c1cc2c(Cl)cc(Cl)cc2[nH]1)c1cn(Cc2ccccc2)nn1` [JS-2-27, N-(2-(1-Benzyl-1H-1,2,3-triazol-4-yl)propan-2-yl)-4,6-dichloro-1H-indole-2-carboxamide], the IC50 turned out to be 9.37 µM in the data set with C. parvum AUCP-1 isolate (setting [6]) and 10.7 µM in the data set with C. parvum AUCP-1 isolate (setting [7]). Moreover, in the data set with C. parvum AUCP-1 isolate, the “SI C. parvum (selectivity index)” value is recorded as 27.09. In data set [1], this molecule returned an IC50 at 48 h of 254 µM.

Turning to `CC(C)(NC(=O)c1cc2c(F)cc(F)cc2[nH]1)c1cn(Cc2ccc(Cl)c(Cl)c2)nn1` [JS-2-43, N-(2-(1-(3,4-Dichlorobenzyl)-1H-1,2,3-triazol-4-yl)propan-2-yl)-4,6-difluoro-1H-indole-2-carboxamide], the IC50 at 48 h in data set [1] was found to be 174 µM.

Take `C#CC(C)(C)NC(=O)c1cc2c(Cl)cc(Cl)cc2[nH]1` [JS-2-22, 4,6-Dichloro-N-(2-methylbut-3-yn-2-yl)-1H-indole-2-carboxamide]: the values for the IC50 in the data set with C. parvum AUCP-1 isolate (setting [6]) and in the data set on C. parvum AUCP-1 isolate (setting [7]) were 12.3 µM and 12.5 µM, respectively. Moreover, the “SI C. parvum (selectivity index)” value in the data set with C. parvum AUCP-1 isolate is 8.24. Moreover, in data set [1], the IC50 at 48 h was found to be 101 µM.

In the case of `CC(C)(NC(=O)c1cc2c(F)cc(F)cc2[nH]1)c1cn(Cc2ccccc2Cl)nn1` [JS-2-25, N-(2-(1-(2-Chlorobenzyl)-1H-1,2,3-triazol-4-yl)propan-2-yl)-4,6-difluoro-1H-indole-2-carboxamide], the IC50 at 48 h in data set [1] came out at 107 µM.

For `CC(C)(NC(=O)c1cc2c(Cl)cc(Cl)cc2[nH]1)c1cn(Cc2ccccc2Cl)nn1` [JS-2-28, 4,6-Dichloro-N-(2-(1-(2-chlorobenzyl)-1H-1,2,3-triazol-4-yl)propan-2-yl)-1H-indole-2-carboxamide], the “reduction of T. gondii parasite growth” value in data set [2] is “over 50%”. The IC50 is 11.6 µM in data set [2] (setting [8]), 19.2 µM in data set [2] (setting [9]), 8.32 µM in the data set on C. parvum AUCP-1 isolate (setting [6]) and 8.59 µM in the data set on C. parvum AUCP-1 isolate (setting [7]). Further, in the data set with C. parvum AUCP-1 isolate, the “SI C. parvum (selectivity index)” value was 28.05. In addition, the results for the IC50 at 48 h in data set [1] and in data set [3] were 233 µM and 209 µM, respectively.

Take `CC(C)(NC(=O)c1cc2c(Cl)cc(Cl)cc2[nH]1)c1cn(Cc2ccc(Cl)c(Cl)c2)nn1` [JS-2-44, 4,6-Dichloro-N-(2-(1-(3,4-dichlorobenzyl)-1H-1,2,3-triazol-4-yl)propan-2-yl)-1H-indole-2-carboxamide]: the IC50 was 2.95 µM in data set [2] (setting [8]); 3.24 µM in data set [2] (setting [9]); 10.6 µM in data set [4]; 7.63 µM in the data set on C. parvum AUCP-1 isolate (setting [6]); 9.12 µM in the data set with C. parvum AUCP-1 isolate (setting [7]). The “SI C. parvum (selectivity index)” value in the data set on C. parvum AUCP-1 isolate came out at 27.48. Also, the IC50 at 48 h in data set [1] came out at 210 µM; in data set [3] it was 209 µM. Besides, in data set [5], the “reduction in the number of Toxoplasma cysts in the brain” value is recorded as “over 90%”. The “decrease in brain cysts compared to untreated rats” value in data set [5] is reported as 10 fold.

`c1ccc(-c2cn(C34CC5CC(CC(C5)C3)C4)nn2)cc1` [JS-2-40, 1-(Adamantan-1-yl)-4-phenyl-1H-1,2,3-triazole] returned a concentration for half-maximal inhibition (IC50) at 48 h in data set [1] of 135 µM.

As to `NC[C@@H]1O[C@H](O[C@H]2[C@@H](O)[C@H](O[C@@H]3[C@@H](O)[C@H](N)C[C@H](N)[C@H]3O[C@H]3O[C@H](CO)[C@@H](O)[C@H](O)[C@H]3N)O[C@@H]2CO)[C@H](N)[C@@H](O)[C@@H]1O` [PMO, paromomycin, reference compound], the IC50 was determined as 220 µM in the data set with C. parvum AUCP-1 isolate (setting [6]) and 227 µM with C. parvum AUCP-1 isolate (setting [7]).

Take `O=C1C(O)=C([C@H]2CC[C@H](c3ccc(Cl)cc3)CC2)C(=O)c2ccccc21` [ATQ, atovaquone, reference compound]: the IC50 in data set [2] (setting [8]) was 0.084 µM; in data set [2] (setting [9]) it was 0.087 µM.

`C#CC(C)(C)NC(=O)c1cc2c(F)cc(F)cc2[nH]1` [JS-2-15, 4,6-Difluoro-N-(2-methylbut-3-yn-2-yl)-1H-indole-2-carboxamide] displayed a half-maximal inhibitory concentration (IC50) at 48 h in data set [1] of 109 µM.

For the molecule `CC(C)(NC(=O)c1cc2c(F)cc(F)cc2[nH]1)c1cn(C23CC4CC(CC(C4)C2)C3)nn1` [JS-2-19, N-(2-(1-(Adamantan-1-yl)-1H-1,2,3-triazol-4-yl)propan-2-yl)-4,6-difluoro-1H-indole-2-carboxamide], in data set [2], the “reduction of T. gondii parasite growth” value was “over 50%” and the “SI T. gondii (selectivity index)” value worked out at 12.66. The IC50 in data set [2] (setting [8]) came to 8.51 µM. Further, in data set [2] (setting [9]), the half-maximal inhibitory concentration (IC50) stood at 10.6 µM. The same molecule showed an IC50 at 48 h in data set [3] of 108 µM.

Turning to `CC(C)(NC(=O)c1cc2c(F)cc(F)cc2[nH]1)c1cn(Cc2ccccc2)nn1` [JS-2-18, N-(2-(1-Benzyl-1H-1,2,3-triazol-4-yl)propan-2-yl)-4,6-difluoro-1H-indole-2-carboxamide], half-maximal inhibition in data set [1] (IC50 at 48 h) required 205 µM.

As for `CC(C)(NC(=O)c1cc2c(Cl)cc(Cl)cc2[nH]1)c1cn(Cc2cccc(Cl)c2)nn1` [JS-2-30, 4,6-Dichloro-N-(2-(1-(3-chlorobenzyl)-1H-1,2,3-triazol-4-yl)propan-2-yl)-1H-indole-2-carboxamide], the “reduction of T. gondii parasite growth” value in data set [2] was “over 50%”. Moreover, the IC50 in data set [2] (setting [8]) is 5.43 µM; in data set [2] (setting [9]), 6.32 µM; in the data set on C. parvum AUCP-1 isolate (setting [6]) it was 5.05 µM; with C. parvum AUCP-1 isolate (setting [7]) it was 5.86 µM. In addition, the “SI C. parvum (selectivity index)” value with C. parvum AUCP-1 isolate is 38.16. In addition, the IC50 at 48 h was 193 µM in data set [1] and 268 µM in data set [3].

As for `CC1(C)COC(c2ccc(-c3cn(C45CC6CC(CC(C6)C4)C5)nn3)cc2)OC1` [JS-2-41, 1-(Adamantan-1-yl)-4-(4-(5,5-dimethyl-1,3-dioxan-2-yl)phenyl)-1H-1,2,3-triazole], in data set [2], the “reduction of T. gondii parasite growth” value is “over 50%”. The IC50 came to 1.94 µM in data set [2] (setting [8]), 2.15 µM in data set [2] (setting [9]) and 1.5 µM in data set [4]. Moreover, the IC50 at 48 h in data set [3] stood at 168 µM. Further, in data set [5], the “reduction in the number of Toxoplasma cysts in the brain” value is recorded as “over 90%”. Further, in data set [5], the “decrease in brain cysts compared to untreated rats” value was determined as 10 fold.

As to `CC(C)(NC(=O)c1cc2c(Cl)cc(Cl)cc2[nH]1)c1cn(C23CC4CC(CC(C4)C2)C3)nn1` [JS-2-31, N-(2-(1-(Adamantan-1-yl)-1H-1,2,3-triazol-4-yl)propan-2-yl)-4,6-dichloro-1H-indole-2-carboxamide], in data set [2], the “reduction of T. gondii parasite growth” value is “over 50%” and the “SI T. gondii (selectivity index)” value worked out at 17.15. Moreover, the IC50 in data set [2] (setting [8]) amounted to 7.88 µM. In data set [2] (setting [9]), the IC50 was 12.1 µM. The molecule also gave an IC50 at 48 h in data set [3] of 135 µM.
